Screens deposited in PubChem BioAssay by several laboratories.
D1 allo mod = D1 CRE-luciferase signal change, two-sided – cell-based, HEK293 D1, dopamine EC30, D1 allosteric modulator project, primary screen; dopamine EC30 potentiation; actives deviate in either direction; B-score at 10 µM; 58,000 compounds, 5.9% hits;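 active = luminescence count or its row- and column-corrected plate score outside the 99.7% band of the plate's sample wells, on either side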
SF-1 act = activators of human SF-1, primary screen, cell-based, CHO-K1, Gal4-SF-1 LBD, luciferase luminescence; AID 522, 2006; activation, % at 10 µM; CHO-K1 Gal4-SF-1 LBD luciferase reporter; % increase over DMSO SF-1-specific signal; 65,000 compounds, 1.9% hits; Steroidogenic factor 1 (Homo sapiens), Q13285;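 active = activation above the mean activation of all tested compounds plus 3 SD, cut at about 50% in these data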
Target sequence (Q13285 whole entry, looked up, the tested form may be a part): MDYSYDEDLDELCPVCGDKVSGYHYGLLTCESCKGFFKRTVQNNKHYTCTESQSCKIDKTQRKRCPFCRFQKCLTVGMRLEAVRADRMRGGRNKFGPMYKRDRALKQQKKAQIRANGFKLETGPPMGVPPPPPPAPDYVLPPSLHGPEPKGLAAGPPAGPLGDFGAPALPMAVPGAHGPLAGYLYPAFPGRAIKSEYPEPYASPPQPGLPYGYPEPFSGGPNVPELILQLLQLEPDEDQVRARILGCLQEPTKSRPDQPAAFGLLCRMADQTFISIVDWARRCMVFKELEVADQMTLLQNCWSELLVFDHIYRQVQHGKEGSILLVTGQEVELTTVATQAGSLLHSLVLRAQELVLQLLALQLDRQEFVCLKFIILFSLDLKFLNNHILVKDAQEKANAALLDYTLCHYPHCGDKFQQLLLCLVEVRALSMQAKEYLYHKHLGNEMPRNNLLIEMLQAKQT
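Test system: CHO-K1 cells co-transfected with Gal4 DBD–human SF-1 LBD, 5xGal4 luciferase reporter. Quantity: 4,000 cells per well. Compound: 10 µM only. Incubation: compound added 1 h post-seeding, 20 h exposure at 37 °C, 5% CO2. Detection: SteadyLite luciferase luminescence. Replication: one test per compound.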
RORa activator = activators of orphan receptor RORA, primary screen, cell-based, luminescence. Nuclear receptor ROR-alpha (Homo sapiens), P35398. CHO-K1 Gal4-RORA LBD luciferase reporter; percent increase over mock-subtracted basal signal. activation, % at 10 µM. 65,000 compounds, 1.5% hits;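 active = activation above the mean of all tested compounds plus 3 SD, cut at about 49% in these data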;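 also: 0% = DMSO-treated RORA cells and 100% = added signal equal to DMSO minus mock-transfected cells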
Htt clearance = clearance of mutant huntingtin inclusions, primary screen, imaging, HeLa Exon1htt(103Q)mCFP, confocal imaging; AID 853, 2007; inhibition, % at 1.5 µM; 47,000 compounds, 0.42% hits; aggregate imaging; zero = plate's median compound well;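 active = inhibition of aggregate fluorescence above about 70%, also judged a hit by eye on the cell image, limit read from the data, passing the limit was not always enough; inconclusive = no rule stated for this call; inactive = not judged a hit on image review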;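 also: cells exposed to compound for three days before fixation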
M1 antag = antagonists of rat M1 muscarinic receptor; CHO-M1 cells, Fluo-4 calcium, ACh EC80 antagonist mode; active compounds read low; B-score at 10 µM; 64,000 compounds, 3.4% hits; AID 628, 2007;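 active = calcium fluorescence response, raw or row-and-column corrected B-score, differing from the plate sample mean either way at a set confidence level, mostly lower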
M1 agonist = M1 muscarinic receptor agonists, primary screen, CHO-M1 cells, Fluo-4 calcium, agonist mode | Fluo-4 calcium fluorescence; active compounds read high | 64,000 compounds, 3% hits | Muscarinic acetylcholine receptor M1 | AID 626, 2007 | B-score at 10 µM;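 active = fluorescence rise, raw or as B-score row- and column-corrected plate score, outside the 99.7% band of its plate's samples, either direction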
M1 agonist conf = rat M1 muscarinic receptor agonists, confirmation, CHO-M1 cells, Fluo-4 calcium, duplicate retest. shares compounds with M1 agonist. Fluo-4 calcium fluorescence, agonist mode; actives lie on both sides. fluorescence change (max-min) at 10 µM. 1,700 compounds, 19% hits;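 active = fluorescence change differs from the solvent-only DMSO control mean at a set confidence level in both duplicate runs; inconclusive = differs from solvent-only control mean in just one of two runs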;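 also: an EC20 dose of acetylcholine follows compound addition during the same imaging run; raw fluorescence intensity difference in instrument units with no normalization to controls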
M4 agonist ctr = agonist activity at rat M4 receptor, confirmation, counter-screen for M1 allosteric modulator project, cell-based, agonist mode. shares compounds with M1 agonist. CHO M4/Gqi5 cells, Fluo-4 calcium fluorescence; actives lie on both sides. fluorescence change (max-min) at 10 µM. 1,700 compounds, 9% hits. AID 1741, 2009;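 active = fluorescence change differing from the plate's solvent-only control wells at 99.7% confidence in both duplicates, whether higher or lower; inconclusive = differs from solvent controls in only one of two duplicates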
The depositor's hits bear a star. The list is not random: actives were taken first. Their share in the collection is about 11%.

For O=C(CCN1C(=O)c2ccccc2S1(=O)=O)Nc1nc2c(s1)CCCC2 the results were D1 allo mod -0.047, SF-1 act 16, RORa activator 40, Htt clearance 11, M1 antag -0.33 and M1 agonist -0.21.
`COC(=O)c1ccc(/C(O)=C(\C#N)c2nc3ccccc3s2)cc1` gave D1 allo mod 0.016, SF-1 act 84*, RORa activator 19, Htt clearance 7, M1 antag -2.4*, M1 agonist 2.7*, M1 agonist conf 28 and M4 agonist ctr -1.3.
`COc1ccccc1NC(=O)Nn1cnnc1` gave SF-1 act 21, RORa activator 1, M1 antag -0.4 and M1 agonist 0.083.
Screening O=C(CN(Cc1ccccc1F)C(=O)Cn1nnc(-c2cccs2)n1)NCC1CCCO1 (configuration not stated) returned D1 allo mod 0.0049, SF-1 act -2, RORa activator 1, M1 antag -0.38 and M1 agonist -0.96.
`O=C(O)C1C2C=CC(O2)C1C(=O)NC1CCCc2ccccc21` (configuration not stated) gave SF-1 act -2, RORa activator -3, M1 antag -0.044 and M1 agonist 0.0076.
`COc1ccc(NC(=O)CSC2CC(=O)N(c3ccc4c(c3)OCCO4)C2=O)cc1` (configuration not stated) gave D1 allo mod 1.2, SF-1 act -19 and RORa activator 12.
For c1ccc(-c2nnc(SCc3cn4ccsc4n3)o2)cc1 the results were D1 allo mod 0.76, SF-1 act 16, RORa activator 42, M1 antag -0.42, M1 agonist 39*, M1 agonist conf -13 and M4 agonist ctr -40.
`O=C1CC(Cc2ccccc2)C(=O)N1CCc1ccc2c(c1)OCO2` (configuration not stated) gave D1 allo mod -0.68, SF-1 act 18, RORa activator -24, M1 antag -0.27 and M1 agonist 0.02.
CC1Cc2nc(SCC(N)=O)n(Cc3ccccc3)c(=O)c2S1 (configuration not stated) was read as D1 allo mod 2.2, SF-1 act -3, RORa activator -8, M1 antag -0.73 and M1 agonist 0.27.
Screening CCOC(=O)Cn1c(=N)n(Cc2ccccc2F)c2ccccc21 returned D1 allo mod -1.7, SF-1 act -14, RORa activator 27, M1 antag 1.1 and M1 agonist 0.44.
Screening Cc1cccn2c(=O)c3cc(C(=O)NCc4ccco4)c(=N)n(CCOCCO)c3nc12 returned D1 allo mod -0.68, SF-1 act 7, RORa activator -2, Htt clearance -23, M1 antag -0.94, M1 agonist 12*, M1 agonist conf 107* and M4 agonist ctr inconclusive.
Screening CNS(=O)(=O)c1cccc(C(=O)OCC(=O)Nc2ccccc2OC(F)F)c1 returned D1 allo mod -0.055, SF-1 act -3, RORa activator 11, M1 antag 0.07 and M1 agonist 0.61.
CCc1nc(SCC(=O)Nc2cccc(C(F)(F)F)c2)c2c(=O)n(C)c(=O)n(C)c2n1 was read as SF-1 act 8, RORa activator 7, Htt clearance -4, M1 antag -0.091 and M1 agonist -1.2.
`CN1CC=C2C(C#N)=C(N)C(C#N)(C#N)[C@H](c3cccc(Cl)c3)C2C1` (some centres not stated) gave D1 allo mod -2.5, SF-1 act -11, RORa activator -11, Htt clearance -44, M1 antag -0.18, M1 agonist 54*, M1 agonist conf 173* and M4 agonist ctr 112.
C#CCSc1nc(-c2cccs2)ccc1C#N was read as SF-1 act 12, RORa activator -1, Htt clearance -4, M1 antag 0.03 and M1 agonist -0.92.
Screening CN(C)c1nc(SCCOC(=O)Nc2ccccc2)nc(N(C)C)n1 returned D1 allo mod 0.63, SF-1 act 4, RORa activator -3, Htt clearance -27, M1 antag -0.83 and M1 agonist -0.19.
COc1cc(-c2nc3cnccn3c2Nc2ccc3c(c2)OCCO3)ccc1O was read as D1 allo mod -0.93, SF-1 act 18, RORa activator 25, M1 antag 0.26, M1 agonist 3.5*, M1 agonist conf -4.2 and M4 agonist ctr inconclusive.
CCn1c(CCNC(=O)c2cccs2)nnc1SCC(=O)c1ccc(OC)cc1 was read as D1 allo mod 0.63, SF-1 act -12, RORa activator -13, Htt clearance -42, M1 antag 0.055 and M1 agonist 0.23.
Screening CCCCOC(=O)C(C#N)c1nc2ccccc2nc1N1CCN(Cc2ccc3c(c2)OCO3)CC1 (configuration not stated) returned D1 allo mod -2.2, SF-1 act -9, RORa activator -5, M1 antag -0.23, M1 agonist 14*, M1 agonist conf 31 and M4 agonist ctr 6.1.
Screening COC(=O)C(NC(=O)c1ccco1)(Nc1ccc(Br)cn1)C(F)(F)F (configuration not stated) returned D1 allo mod -0.5, SF-1 act 8, RORa activator -21, Htt clearance 1, M1 antag -0.2 and M1 agonist -0.044.
For CCOCCCn1cnc2c(c1=O)c1nc3ccccc3nc1n2-c1ccccc1 the results were D1 allo mod 0.6, SF-1 act -5, RORa activator -35, Htt clearance -8, M1 antag 0.058, M1 agonist 3.9*, M1 agonist conf inconclusive and M4 agonist ctr -37.
Screening Cc1ccc(Cl)cc1N1CCN(C(=O)Cn2ccc3ccccc3c2=O)CC1 returned D1 allo mod 0.038, SF-1 act -11, RORa activator -3, Htt clearance 39, M1 antag -0.047, M1 agonist 8.7*, M1 agonist conf 3.7 and M4 agonist ctr -26.
For CCn1cc(C(=O)Nc2cccc(NC(C)=O)c2)c2cc(OC)c(OC)cc2c1=O the results were D1 allo mod -0.35, SF-1 act -7, RORa activator 9, Htt clearance 32, M1 antag 0.11 and M1 agonist -0.23.
